Reference: ChEMBL document CHEMBL1146717, “Investigation of novel fumagillin analogues as angiogenesis inhibitors” (Bioorg Med Chem Lett, 2004)

How the values were obtained:
HUVEC [1] = test: Tested for inhibition of the human umbilical vein endothelial cell (HUVEC) proliferation
HUVEC [2] = test: Percent remained in HUVEC lysate after 2 hr in presence of epoxide hydrolase (EH) along with inhibitor (Control = 103) (Compound used as substrate); Expressed as % remaining; format: functional, Homo sapiens
Summary of the method: (§1)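 Epoxide hydrolase (1 mg/mL protein, final) was co-incubated at 37 °C with the compound (2 mM) plus cyclohexene oxide (50 mM) as EH inhibitor. Substrate remaining and hydrolysate were quantified at 3 min, 0.5 h and 2 h as % values, with an estimated error of 10–15%.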

HUVEC [3] = test: Percent remained in HUVEC lysate after 0.5 hr in presence of epoxide hydrolase (EH) along with inhibitor (Compound used as hydrolysate); Expressed as % remaining; format: functional, Homo sapiens; summary of the method: as §1
HUVEC [4] = test: Percent stability determined after 0 hr in HUVEC lysate; expressed as % remaining; format: functional, Homo sapiens
Summary of the method: (§2)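 Compound (1 mM) was incubated in HUVEC lysate at 37 °C and sampled at 0, 4 and 20 h. Results are expressed as % of compound remaining, with an estimated measurement error of 10–15%.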

HUVEC [5] = test: Percent stability after 20 hr in HUVEC culture medium; expressed as % remaining; format: functional, Homo sapiens
HUVEC [6] = test: Percent remained in HUVEC lysate after 3 min in presence of epoxide hydrolase (EH) (Compound used as hydrolysate); Expressed as % remaining; format: functional, Homo sapiens
Summary of the method: (§3)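 Each compound at 2 mM incubated at 37 °C with epoxide hydrolase (1 mg/mL protein, final), alongside a no-enzyme control. Substrate remaining and hydrolysate formed were quantified at 3 min, 0.5 h and 2 h as % values. Estimated measurement error is 10–15%.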

HUVEC [7] = test: Percent remained in HUVEC lysate after 2 hr in presence of epoxide hydrolase (EH) along with inhibitor (Compound used as hydrolysate); Expressed as % remaining; format: functional, Homo sapiens; summary of the method: as §1
HUVEC [8] = test: Percent remained in HUVEC lysate after 3 min in presence of epoxide hydrolase (EH) (Control = 100) (Compound used as substrate); Expressed as % remaining; format: functional, Homo sapiens; summary of the method: as §3
HUVEC [9] = test: Percent remained in HUVEC lysate after 3 min in presence of epoxide hydrolase (EH) along with inhibitor (Control = 100) (Compound used as substrate); Expressed as % remaining; format: functional, Homo sapiens; summary of the method: as §1
HUVEC [10] = test: Percent stability determined after 20 hr in HUVEC lysate; expressed as % remaining; format: functional, Homo sapiens; summary of the method: as §2
HUVEC [11] = test: Percent stability after 0 hr in HUVEC culture medium; expressed as % remaining; format: functional, Homo sapiens
HUVEC [12] = test: Percent stability after 4 hr in HUVEC culture medium; expressed as % remaining; format: functional, Homo sapiens
HUVEC [13] = test: Percent remained in HUVEC lysate after 0.5 hr in presence of epoxide hydrolase (EH) (Control = 103) (Compound used as substrate); Expressed as % remaining; format: functional, Homo sapiens; summary of the method: as §3
HUVEC [14] = test: Percent stability after 4 hr in HUVEC lysate; Expressed as % remaining; format: functional, Homo sapiens; summary of the method: as §2
HUVEC [15] = test: Percent remained in HUVEC lysate after 0.5 hr in presence of epoxide hydrolase (EH) (Compound used as hydrolysate); Expressed as % remaining; format: functional, Homo sapiens; summary of the method: as §3
HUVEC [16] = test: Percent remained in HUVEC lysate after 0.5 hr in presence of epoxide hydrolase (EH) along with inhibitor (Control = 103) (Compound used as substrate); Expressed as % remaining; format: functional, Homo sapiens; summary of the method: as §1
HUVEC [17] = test: Percent remained in HUVEC lysate after 2 hr in presence of epoxide hydrolase (EH) (Control = 100) (Compound used as substrate); Expressed as % remaining; format: functional, Homo sapiens; summary of the method: as §3
HUVEC [18] = test: Percent remained in HUVEC lysate after 2 hr in presence of epoxide hydrolase (EH) (Compound used as hydrolysate); Expressed as % remaining; format: functional, Homo sapiens; summary of the method: as §3
HUVEC [19] = test: Percent remained in HUVEC lysate after 2 hr in presence of epoxide hydrolase (EH) along with inhibitor (Control = 106) used as substrate; Expressed as % remaining; format: functional, Homo sapiens; summary of the method: as §1
HUVEC [20] = test: Percent remained in HUVEC lysate after 2 hr in presence of epoxide hydrolase (EH) along with inhibitor (Control = 90) (Compound used as substrate); Expressed as % remaining; format: functional, Homo sapiens; summary of the method: as §1
HUVEC [21] = test: Percent remained in HUVEC lysate after 3 min in presence of epoxide hydrolase (EH) used as hydrolysate; Expressed as % remaining; format: functional, Homo sapiens; summary of the method: as §3
HUVEC [22] = test: Percent remained in HUVEC lysate after 0.5 hr in presence of epoxide hydrolase (EH) along with inhibitor (Control = 92) (Compound used as substrate); Expressed as % remaining; format: functional, Homo sapiens; summary of the method: as §1
HUVEC [23] = test: Percent stability determined after 0 hr in HUVEC culture medium; Expressed as % remaining; format: functional, Homo sapiens
HUVEC [24] = test: Percent stability determined after 4 hr in HUVEC lysate; Expressed as % remaining; format: functional, Homo sapiens; summary of the method: as §2
HUVEC [25] = test: Percent stability determined after 20 hr in HUVEC culture medium; Expressed as % remaining; format: functional, Homo sapiens
HUVEC [26] = test: Percent stability determined after 4 hr in HUVEC culture medium; Expressed as % remaining; format: functional, Homo sapiens
HUVEC [27] = test: Percent stability determined after 20 hr in HUVEC lysate; Expressed as % remaining; format: functional, Homo sapiens; summary of the method: as §2
HUVEC [28] = test: Percent stability determined after 0 hr in HUVEC lysate; Expressed as % remaining; format: functional, Homo sapiens; summary of the method: as §2
[29] = target: Methionine aminopeptidase 2 (Homo sapiens, UniProt P50579); test: Inhibitory activity against Methionine aminopeptidase 2
Sequence of Methionine aminopeptidase 2 (P50579 whole entry): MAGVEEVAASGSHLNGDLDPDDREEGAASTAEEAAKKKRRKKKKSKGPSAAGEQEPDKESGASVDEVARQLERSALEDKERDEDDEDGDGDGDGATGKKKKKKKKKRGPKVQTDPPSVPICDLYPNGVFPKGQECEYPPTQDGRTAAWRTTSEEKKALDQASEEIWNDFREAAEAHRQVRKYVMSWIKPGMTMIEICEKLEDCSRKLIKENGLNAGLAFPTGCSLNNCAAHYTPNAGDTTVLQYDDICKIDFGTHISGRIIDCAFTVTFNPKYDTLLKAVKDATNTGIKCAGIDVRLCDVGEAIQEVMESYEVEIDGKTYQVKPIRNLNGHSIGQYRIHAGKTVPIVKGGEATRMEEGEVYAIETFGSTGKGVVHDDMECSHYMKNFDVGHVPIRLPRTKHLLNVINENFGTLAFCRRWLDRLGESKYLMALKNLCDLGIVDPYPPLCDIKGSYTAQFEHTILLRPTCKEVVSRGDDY

`CO[C@@H]1[C@H](OC(C)=O)CC[C@]2(CO2)[C@H]1[C@@]1(C)O[C@@H]1CC=C(C)C` showed an EC50 (HUVEC [1]) of 3 nM.
Compound `CO[C@@H]1[C@H](OC(N)=O)CC[C@]2(CO2)[C@H]1/C(C)=N/OCc1ccccc1` has an Activity (HUVEC [2]) of 60%, an Activity (HUVEC [3]) of 15% and an Activity (HUVEC [4]) of 100%. For the same compound, the Activity (HUVEC [5]) was 69%, the EC50 (HUVEC [1]) was 88 nM and the Activity (HUVEC [6]) was 93%. For the same compound, the Activity (HUVEC [7]) was 60%, the Activity (HUVEC [8]) was 10% and the Activity (HUVEC [9]) was 106%. For the same compound, the Activity (HUVEC [10]) was 3%, the Activity (HUVEC [11]) was 100% and the Activity (HUVEC [12]) was 90%. For the same compound, the Activity (HUVEC [13]) was 2%, the Activity (HUVEC [14]) was 20% and the Activity (HUVEC [15]) was 95%. The Activity (HUVEC [16]) was 95%, the Activity (HUVEC [17]) was 1% and the Activity (HUVEC [18]) was 100%.
Work on `CO[C@@H]1[C@H](OC(C)=O)CC[C@]2(CO2)[C@H]1/C(C)=N/OCc1ccccc1` yielded an EC50 (HUVEC [1]) of 450 nM.
In the case of `CO[C@@H]1[C@H](OC(N)=O)CC[C@]2(CO2)[C@H]1[C@@]1(C)O[C@@H]1CC=C(C)C`, the EC50 (HUVEC [1]) is reported as 0.65 nM, the Activity (HUVEC [6]) is reported as 22% and the Activity (HUVEC [8]) is reported as 84%. For the same compound, the Activity (HUVEC [9]) was 98%, the Activity (HUVEC [19]) was 107% and the Activity (HUVEC [15]) was 103%. The Activity (HUVEC [16]) was 109% and the Activity (HUVEC [18]) was 100%.
`CO[C@@H]1[C@H](OC(N)=O)CC[C@]2(CO2)[C@H]1/C(C)=C/CC=C(C)C` gave an Activity (HUVEC [3]) of 21%, an Activity (HUVEC [4]) of 100% and an Activity (HUVEC [5]) of 68%. The EC50 (HUVEC [1]) was 490 nM, the Activity (HUVEC [7]) was 87% and the Activity (HUVEC [8]) was 18%. For the same compound, the Activity (HUVEC [20]) was 5%, the Activity (HUVEC [9]) was 108% and the Activity (HUVEC [10]) was 1%. The Activity (HUVEC [11]) was 100%, the Activity (HUVEC [12]) was 76% and the Activity (HUVEC [14]) was 36%. For the same compound, the Activity (HUVEC [21]) was 77%, the Activity (HUVEC [22]) was 75% and the Activity (HUVEC [15]) was 79%. For the same compound, the Activity (HUVEC [18]) was 100%.
`CCN1CCN(C(=O)O[C@@H]2CC[C@]3(CO3)[C@@H]([C@@]3(C)O[C@@H]3CC=C(C)C)[C@@H]2OC)CC1` was tested, and the Activity (HUVEC [23]) was 100%, the Activity (HUVEC [24]) was 91% and the Activity (HUVEC [25]) was 75%. For the same compound, the Activity (HUVEC [26]) was 95%, the Activity (HUVEC [27]) was 76% and the Activity (HUVEC [28]) was 100%.
Compound `CO[C@@H]1[C@H](OC(=O)/C=C/C=C/C=C/C=C/C(=O)O)CC[C@]2(CO2)[C@H]1[C@@]1(C)O[C@@H]1CC=C(C)C` [FUMAGILLIN] has an EC50 (HUVEC [1]) of 0.82 nM and an IC50 [29] of 0.63 nM.
